Results collected from several papers.
Compare with care: the assays were run in different laboratories. Converted amounts (≈) assume the structure as drawn.

SMILES | organism | test | test system | setting | quantity | value
CCCCCOc1ccc(-c2cc(-c3ccc(C(=O)N[C@H]4C[C@@H](O)[C@@H](O)NC(=O)[C@@H]5[C@@H](O)[C@@H](C)CN5C(=O)[C@H]([C@H](O)CC(N)=O)NC(=O)[C@H]([C@H](O)[C@@H](O)c5ccc(O)c(OS(=O)(=O)O)c5)NC(=O)[C@@H]5C[C@@H](O)CN5C(=O)[C@H]([C@@H](C)O)NC4=O)cc3)no2)cc1 | Candida albicans | biofilm formation |  | 16 µg/mL | inhibition | 47%
O=c1cccc(C2CCCCC2)n1O | Candida albicans | microbial growth | ATCC90028 |  | MIC80 | 1.9 µM (≈ 0.367 µg/mL)
Nc1cccc(-n2c(/C=C/c3ccc(F)cc3)nc3ccccc3c2=O)c1 | Enterococcus faecium | microbial growth, broth dilution | NCTC7171 |  | MIC | 128 mg/L (≈ 358 µM)
O=c1c2ccccc2[se]n1-c1ccccc1 | Trypanosoma brucei | parasite growth |  | blood stage | EC50 | 2.97 µM
O=c1c2ccccc2nc(/C=C/c2ccccc2F)n1-c1cccc(O)c1 | Enterococcus faecium | microbial growth, broth dilution | NCTC7171 |  | MIC | 32 mg/L (≈ 89.3 µM)
COC(=O)c1cc(-c2cccc(NC(=O)Nc3ccccc3OC)c2)on1 | Mycobacteroides chelonae | microbial growth, broth dilution | ATCC35752 | 48 h | MIC | > 64 mg/L
COc1ccc(Cc2cc(C)cc(=O)n2O)cc1 | Candida albicans | microbial growth | ATCC90028 |  | MIC80 | 2.3 µM (≈ 0.564 µg/mL)
CC(=O)Oc1cccc2c1[nH]c1c(C3=C[C@@]4(OC(C)=O)CC/C=C\CCCCN5CC[C@@H]3[C@]3(C[C@@H]6/C=C\CCCCN6[C@H]34)C5)nccc12 | Mycobacterium intracellulare | microbial killing |  |  | MBC | > 20 mg/L
COC(=O)c1cc(-c2cccc(NC(=S)Nc3ccc(C)cc3)c2)on1 | Mycobacteroides chelonae | microbial growth, broth dilution | ATCC35752 | 48 h | MIC | > 64 mg/L
O=c1c2ccccc2nc(/C=C/c2cccc(F)c2)n1-c1cccc(O)c1 | Enterococcus faecium | microbial growth, broth dilution | NCTC7171 |  | MIC | 32 mg/L (≈ 89.3 µM)
COC(=O)c1cc(-c2cccc(NC(=O)Nc3ccc(Cl)cc3Cl)c2)on1 | Mycobacteroides chelonae | microbial growth, broth dilution | ATCC35752 | 48 h | MIC | > 64 mg/L
Cc1ccc(/C=C/c2nc3ccccc3c(=O)n2-c2cccc(O)c2)cc1 | Enterococcus faecium | microbial growth, broth dilution | NCTC7171 |  | MIC | > 128 mg/L
COc1cccc(Cc2cc(C)cc(=O)n2O)c1 | Candida albicans | microbial growth | ATCC90028 |  | MIC80 | 2.3 µM (≈ 0.564 µg/mL)
COC(=O)c1cc(-c2cccc(NC(=S)Nc3ccc(Cl)cc3)c2)on1 | Mycobacteroides chelonae | microbial growth, broth dilution | ATCC35752 | 48 h | MIC | > 64 mg/L
O=C(N/N=C/c1ccc(O)c(O)c1)c1cc2ccccc2cc1O | Murine coronavirus | viral replication |  |  | IC50 | 6 µM
O=c1c2ccccc2nc(/C=C/c2ccccc2)n1-c1cccc(O)c1 | Enterococcus faecium | microbial growth, broth dilution | NCTC7171 |  | MIC | 32 mg/L (≈ 94 µM)
CCOC(=O)c1cc(-c2cccc(NC(=O)Nc3ccc(Cl)c(Cl)c3)c2)on1 | Mycobacteroides chelonae | microbial growth, broth dilution | ATCC35752 | 48 h | MIC | > 64 mg/L
Cc1nc(N)sc1-c1ccnc(Nc2ccc(N3CCOCC3)cc2)n1 | Plasmodium berghei | parasite growth, luciferase | human | liver stage | IC50 | 0.46 µM
COC(=O)c1cc(-c2cccc(NC(=S)Nc3cccc(Br)c3)c2)on1 | Mycobacteroides chelonae | microbial growth, broth dilution | ATCC35752 | 48 h | MIC | > 64 mg/L
N#Cc1ccc(/C=C/c2nc3ccccc3c(=O)n2-c2cc[nH]n2)cc1 | Enterococcus faecium | microbial growth, broth dilution | NCTC7171 |  | MIC | > 128 mg/L
